Assay results from ChEMBL document CHEMBL4004834, “Transition State-Based Sialyltransferase Inhibitors: Mimicking Oxocarbenium Ion by Simple Amide” (J Med Chem, 2017).

Tests used:
[1] = target: T1, Beta-galactoside alpha-2,6-sialyltransferase 1 (Homo sapiens) (UniProt P15907); assay: Inhibition of recombinant human N-terminal His-tagged ST6Gal-1 (44 to 406 residues) at 1 uM using CMP-Neu5Ac as substrate […] by UV/RP-HPLC method
T1 sequence (whole entry): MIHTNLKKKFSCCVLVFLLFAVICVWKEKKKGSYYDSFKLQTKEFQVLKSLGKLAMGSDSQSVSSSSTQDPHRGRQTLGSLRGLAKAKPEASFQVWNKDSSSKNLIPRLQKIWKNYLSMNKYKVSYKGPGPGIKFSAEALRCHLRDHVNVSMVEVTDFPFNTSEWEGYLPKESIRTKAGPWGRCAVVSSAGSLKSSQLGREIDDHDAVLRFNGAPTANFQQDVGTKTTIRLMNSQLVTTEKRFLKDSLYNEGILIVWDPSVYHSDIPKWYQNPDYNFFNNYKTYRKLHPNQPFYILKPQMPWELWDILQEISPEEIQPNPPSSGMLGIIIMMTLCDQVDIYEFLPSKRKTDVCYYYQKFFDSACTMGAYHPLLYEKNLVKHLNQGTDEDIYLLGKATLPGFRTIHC
Procedure, shortened: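 hST6Gal-I (aa 44-406), 80 ng per reaction, in pH 6.5 Mes buffer with 2 mM MnCl2 and 0.5% Triton X-100. Inhibitor at 1 µM with CMP-Neu5Ac (250 µM stock) and p-nitrophenyl LacNAc acceptor (5 mM stock), 37 °C, 30 min. Quenched by water and 95 °C for 2 min. Product read by RP-HPLC at 300 nm; donor consumption kept below 15%. Duplicates averaged.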

[2] = target: T1, Beta-galactoside alpha-2,6-sialyltransferase 1 (Homo sapiens); assay: Inhibition of recombinant human ST6Gal-1 (44 to 406 residues) assessed as ratio of CMP-Neu5Ac Km to compound Ki […] by UV/RP-HPLC method
[3] = target: T2, Beta-galactoside alpha-2,6-sialyltransferase 1 (Homo sapiens, UniProt P15907); assay: Inhibition of recombinant human N-terminal His-tagged ST6Gal-1 (44 to 406 residues) using CMP-Neu5Ac as substrate […] by UV/RP-HPLC method
T2 sequence (P15907 whole entry): T1 sequence (whole entry)

Row | SMILES | inhibition [1] | Ratio [2] | Ki [3]
1 | Nc1ccn([C@@H]2O[C@H](COP(=O)(O)O[C@@H](c3cccc(Oc4ccccc4)c3)P(=O)(O)O)[C@@H](O)[C@H]2O)c(=O)n1 | 87.6% | 2190 | 19 nM
2 | CC(=O)N[C@H]1[C@H](Oc2ccccc2)OC(C(OP(=O)(O)OC[C@H]2O[C@@H](n3ccc(N)nc3=O)[C@H](O)[C@@H]2O)P(=O)(O)O)=C[C@@H]1O (stereo in doubt; 1-h) [listing 1 of 2 here] | – | – | 29 nM
3 | CC(=O)N[C@H]1[C@H](Oc2ccccc2)OC(C(OP(=O)(O)OC[C@H]2O[C@@H](n3ccc(N)nc3=O)[C@H](O)[C@@H]2O)P(=O)(O)O)=C[C@@H]1O (stereo in doubt; 1-h) [listing 2 of 2 here] | – | 1580 | –
4 | CC(=O)N[C@H]1[C@H](Oc2ccccc2)OC(C(OP(=O)(O)OC[C@H]2O[C@@H](n3ccc(N)nc3=O)[C@H](O)[C@@H]2O)P(=O)(O)O)=C[C@@H]1O (stereo in doubt; 1-l) [listing 1 of 2 here] | – | – | 690 nM
5 | CC(=O)N[C@H]1[C@H](Oc2ccccc2)OC(C(OP(=O)(O)OC[C@H]2O[C@@H](n3ccc(N)nc3=O)[C@H](O)[C@@H]2O)P(=O)(O)O)=C[C@@H]1O (stereo in doubt; 1-l) [listing 2 of 2 here] | – | 67 | –
6 | Nc1ccn([C@@H]2O[C@H](COP(=O)(O)OC(c3ccccc3)P(=O)(O)O)[C@@H](O)[C@H]2O)c(=O)n1 (stereo in doubt; 2h) [listing 1 of 2 here] | – | – | 200 nM
7 | Nc1ccn([C@@H]2O[C@H](COP(=O)(O)OC(c3ccccc3)P(=O)(O)O)[C@@H](O)[C@H]2O)c(=O)n1 (stereo in doubt; 2h) [listing 2 of 2 here] | – | 230 | –
8 | Nc1ccn([C@@H]2O[C@H](COP(=O)(O)OC(c3ccccc3)P(=O)(O)O)[C@@H](O)[C@H]2O)c(=O)n1 (stereo in doubt; 2l) [listing 1 of 2 here] | – | – | 1000 nM
9 | Nc1ccn([C@@H]2O[C@H](COP(=O)(O)OC(c3ccccc3)P(=O)(O)O)[C@@H](O)[C@H]2O)c(=O)n1 (stereo in doubt; 2l) [listing 2 of 2 here] | – | 46 | –
10 | CC(=O)NC[C@@H]1CCC(OP(=O)(O)OC[C@H]2O[C@@H](n3ccc(N)nc3=O)[C@H](O)[C@@H]2O)(P(=O)(O)O)[C@H]1OCc1ccccc1 (stereo in doubt; 4-h) | – | 1490 | –
11 | CC(=O)NC[C@@H]1CCC(OP(=O)(O)OC[C@H]2O[C@@H](n3ccc(N)nc3=O)[C@H](O)[C@@H]2O)(P(=O)(O)O)[C@H]1OCc1ccccc1 (stereo in doubt; 4-l) | – | 87 | –
12 | Nc1ccn([C@@H]2O[C@H](COP(=O)(O)OC(CNC(=O)c3ccccc3)P(=O)(O)O)[C@@H](O)[C@H]2O)c(=O)n1 (stereo in doubt; 5a-l) [listing 1 of 2 here] | – | – | 174 nM
13 | Nc1ccn([C@@H]2O[C@H](COP(=O)(O)OC(CNC(=O)c3ccccc3)P(=O)(O)O)[C@@H](O)[C@H]2O)c(=O)n1 (stereo in doubt; 5a-l) [listing 2 of 2 here] | 61.7% | 239 | –
14 | Nc1ccn([C@@H]2O[C@H](COP(=O)(O)OC(CNC(=O)c3ccccc3)P(=O)(O)O)[C@@H](O)[C@H]2O)c(=O)n1 (stereo in doubt; 5a-s) [listing 1 of 2 here] | – | – | 16 nM
15 | Nc1ccn([C@@H]2O[C@H](COP(=O)(O)OC(CNC(=O)c3ccccc3)P(=O)(O)O)[C@@H](O)[C@H]2O)c(=O)n1 (stereo in doubt; 5a-s) [listing 2 of 2 here] | 88.9% | 2600 | –
16 | Nc1ccn([C@@H]2O[C@H](COP(=O)(O)OC(CN3C(=O)c4ccccc4C3=O)P(=O)(O)O)[C@@H](O)[C@H]2O)c(=O)n1 (stereo in doubt; 5f-l) | 14.3% | – | –
17 | Nc1ccn([C@@H]2O[C@H](COP(=O)(O)OC(CN3C(=O)c4ccccc4C3=O)P(=O)(O)O)[C@@H](O)[C@H]2O)c(=O)n1 (stereo in doubt; 5f-s) | 34.5% | – | –

Second part, the compound after the results:

Row | inhibition [1] | Ratio [2] | Ki [3] | SMILES
18 | – | 7.1 | – | Nc1ccn([C@@H]2O[C@H](COP(=O)(O)OC(C3CCCC3)P(=O)(O)O)[C@@H](O)[C@H]2O)c(=O)n1 (some centres undefined)
19 | – | – | 122 nM | Nc1ccn([C@@H]2O[C@H](COP(=O)(O)OC(C(=O)Nc3ccccc3)P(=O)(O)O)[C@@H](O)[C@H]2O)c(=O)n1 (stereo in doubt; 5b-l) [listing 1 of 2 here]
20 | 67.7% | 341 | – | Nc1ccn([C@@H]2O[C@H](COP(=O)(O)OC(C(=O)Nc3ccccc3)P(=O)(O)O)[C@@H](O)[C@H]2O)c(=O)n1 (stereo in doubt; 5b-l) [listing 2 of 2 here]
21 | – | – | 106 nM | Nc1ccn([C@@H]2O[C@H](COP(=O)(O)OC(C(=O)Nc3ccccc3)P(=O)(O)O)[C@@H](O)[C@H]2O)c(=O)n1 (stereo in doubt; 5b-s) [listing 1 of 2 here]
22 | 69.7% | 393 | – | Nc1ccn([C@@H]2O[C@H](COP(=O)(O)OC(C(=O)Nc3ccccc3)P(=O)(O)O)[C@@H](O)[C@H]2O)c(=O)n1 (stereo in doubt; 5b-s) [listing 2 of 2 here]
23 | – | – | 60 nM | Nc1ccn([C@@H]2O[C@H](COP(=O)(O)OC(C(=O)N3CCCC3)P(=O)(O)O)[C@@H](O)[C@H]2O)c(=O)n1 (stereo in doubt; 5c-S) [listing 1 of 2 here]
24 | 77% | 694 | – | Nc1ccn([C@@H]2O[C@H](COP(=O)(O)OC(C(=O)N3CCCC3)P(=O)(O)O)[C@@H](O)[C@H]2O)c(=O)n1 (stereo in doubt; 5c-S) [listing 2 of 2 here]
25 | – | – | 165 nM | Nc1ccn([C@@H]2O[C@H](COP(=O)(O)OC(C(=O)N3CCCC3)P(=O)(O)O)[C@@H](O)[C@H]2O)c(=O)n1 (stereo in doubt; 5c-l) [listing 1 of 2 here]
26 | 65.7% | 252 | – | Nc1ccn([C@@H]2O[C@H](COP(=O)(O)OC(C(=O)N3CCCC3)P(=O)(O)O)[C@@H](O)[C@H]2O)c(=O)n1 (stereo in doubt; 5c-l) [listing 2 of 2 here]
27 | – | – | 45 nM | Nc1ccn([C@@H]2O[C@H](COP(=O)(O)OC(C(=O)N3CCCCC3)P(=O)(O)O)[C@@H](O)[C@H]2O)c(=O)n1 (stereo in doubt; 5d-l) [listing 1 of 2 here]
28 | 80.3% | 925 | – | Nc1ccn([C@@H]2O[C@H](COP(=O)(O)OC(C(=O)N3CCCCC3)P(=O)(O)O)[C@@H](O)[C@H]2O)c(=O)n1 (stereo in doubt; 5d-l) [listing 2 of 2 here]
29 | – | – | 20 nM | Nc1ccn([C@@H]2O[C@H](COP(=O)(O)OC(C(=O)N3CCCCC3)P(=O)(O)O)[C@@H](O)[C@H]2O)c(=O)n1 (stereo in doubt; 5d-s) [listing 1 of 2 here]
30 | 86.3% | 2080 | – | Nc1ccn([C@@H]2O[C@H](COP(=O)(O)OC(C(=O)N3CCCCC3)P(=O)(O)O)[C@@H](O)[C@H]2O)c(=O)n1 (stereo in doubt; 5d-s) [listing 2 of 2 here]
31 | 15.1% | – | – | Nc1ccn([C@@H]2O[C@H](COP(=O)(O)OC(CN3C(=O)CCC3=O)P(=O)(O)O)[C@@H](O)[C@H]2O)c(=O)n1 (stereo in doubt; 5e-l)
32 | – | – | 224 nM | Nc1ccn([C@@H]2O[C@H](COP(=O)(O)OC(CN3C(=O)CCC3=O)P(=O)(O)O)[C@@H](O)[C@H]2O)c(=O)n1 (stereo in doubt; 5e-s) [listing 1 of 2 here]
33 | 58.8% | 186 | – | Nc1ccn([C@@H]2O[C@H](COP(=O)(O)OC(CN3C(=O)CCC3=O)P(=O)(O)O)[C@@H](O)[C@H]2O)c(=O)n1 (stereo in doubt; 5e-s) [listing 2 of 2 here]
